Measured values: PMC2903848 (The FEBS journal, 2010)
Each block holds one molecule with its values, some of them ahead of it.

Columns and labels:
PRMT1 [1] = target: PRMT1 (Rattus norvegicus, UniProt Q63009); assay: UV crosslinking of [3H]SAM to GST-PRMT1; format: binding; conditions: 100μM inhibitor, 20μM [3H]SAM
[2] = tested on: H3R17 methylation in 293T cells; assay: Cellular H3R17 methylation immunoblot in 293T cells; format: cell-based; conditions: 293T cells over treatment period (data not shown)
Summary of the method: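 293T cells grown in DMEM were treated for 24 hrs with DMSO vehicle, test compound (100μM or 300μM) or Adox (20μM). Histone extracts were immunoblotted with anti-histone 3 dimethylarginine 17 antibody. Methylation was quantified relative to vehicle-treated samples. Toxicity was followed over the treatment period. Three independent experiments.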

[3] = tested on: IL-4 promoter (−760 to +68) in Jurkat cells; assay: IL-4 promoter luciferase reporter in Jurkat cells; format: cell-based, human; conditions: 18hrs pretreatment then 6hr PMA/Ionomycin, 100μM (Adox 20μM)
Summary of the method: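 Jurkat cells in RPMI, electroporated (280V, 975μF) with IL-4 promoter luciferase reporter (3μg) plus thymidine kinase-driven Renilla luciferase (10ng) as internal control. Compounds in DMSO, vehicle control DMSO; 18 h pretreatment, then 6 h stimulation with 50 ng/mL PMA plus ionomycin. Dual luciferase read-out, firefly normalised to Renilla. At least three independent experiments.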

PRMT1/NIP45 interaction = assay: HA-PRMT1/FLAG-NIP45 coimmunoprecipitation in 293T cells; format: cell-based; conditions: 293T cells transfected with HA-PRMT1 and FLAG-NIP45; 100μM (Adox 20μM)
Summary of the method: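 293T cells were co-transfected (Fugene HD) with HA-PRMT1 and FLAG-NIP45 vectors, then treated with DMSO, test compound (100μM) or Adox (20μM). Lysates in 100 mM NaCl, 50 mM TRIS pH 7.5, 0.1% TX-100 buffer were immunoprecipitated with anti-HA agarose and blotted for FLAG, then reprobed for HA. FLAG/HA association was quantified versus DMSO; three experiments.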

Th1 cells = assay: Th1 cell IFNγ production by ELISA; format: cell-based, mice; conditions: 100μM
Summary of the method: (§1)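 Balb/c T helper cells isolated by magnetic beads, cultured in RPMI with plate-bound anti-CD3 1μg/mL, anti-CD28 2μg/mL and IL-2. Th1 skewed with rIL-12 5ng/mL and anti-IL-4 10 μg/mL (IFNγ line); Th2 with rIL-4 10 ng/mL and anti-IFNγ 10 μg/mL (IL-4 line). Day-7 cells at 1 × 10^6 cells/mL restimulated with plate-bound anti-CD3 (1μg/mL) for 24 h with compound or DMSO. Supernatant cytokine measured by ELISA; at least three experiments.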

Th2 cells = assay: Th2 cell IL-4 production by ELISA; format: cell-based, mice; conditions: 100μM
Summary of the method: as §1

[4] = Viability of T helper cells; format: cell-based; conditions: Balb/c, mouse, primary T helper cells
T helper cells [5] = assay: Viability of T helper cells; format: cell-based; conditions: T helper cells, 100 μM
T helper cells [6] = assay: T helper cell proliferation; format: cell-based, mice; conditions: anti-CD3 stimulated T helper cells, MTS assay
[7] = target: T1, recombinant human GST-PRMT4 (Homo sapiens, UniProt Q86X55); assay: In vitro methylation of histone 3 by recombinant GST-PRMT4; format: biochemical; conditions: read-out: PRMT4 IC50; recombinant human GST-PRMT4, histone 3 as substrate
T1 sequence (Q86X55 1-608): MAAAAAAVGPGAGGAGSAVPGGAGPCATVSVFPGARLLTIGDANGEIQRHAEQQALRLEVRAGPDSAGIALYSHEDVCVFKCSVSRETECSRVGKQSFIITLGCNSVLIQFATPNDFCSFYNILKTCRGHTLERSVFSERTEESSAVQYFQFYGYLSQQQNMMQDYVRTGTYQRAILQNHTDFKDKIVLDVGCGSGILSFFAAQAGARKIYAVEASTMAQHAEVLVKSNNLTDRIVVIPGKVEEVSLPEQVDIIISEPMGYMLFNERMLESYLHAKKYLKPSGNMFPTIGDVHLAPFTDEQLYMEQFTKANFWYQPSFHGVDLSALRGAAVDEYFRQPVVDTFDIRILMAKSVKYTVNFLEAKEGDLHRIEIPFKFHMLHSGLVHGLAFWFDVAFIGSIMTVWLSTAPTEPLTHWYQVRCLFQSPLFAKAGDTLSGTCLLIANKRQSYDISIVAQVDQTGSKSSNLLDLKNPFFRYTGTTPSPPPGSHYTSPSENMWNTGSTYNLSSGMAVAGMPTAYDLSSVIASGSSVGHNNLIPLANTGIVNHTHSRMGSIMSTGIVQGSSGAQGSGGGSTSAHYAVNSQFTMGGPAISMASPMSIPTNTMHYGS
Summary of the method: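 Recombinant human GST-PRMT4 methylated recombinant histone 3 in the presence of [3H]SAM and increasing concentrations of test compound. Methylation was quantified by densitometry, and IC50 was calculated by linear regression. Representative of at least three independent experiments.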

PRMT6 = PRMT6 (Homo sapiens, UniProt Q96LA8); assay: In vitro methylation of GST-GAR by recombinant GST-PRMT6; format: biochemical; conditions: 30μM compound, GST-GAR substrate
PRMT6, sequence (Q96LA8 whole entry, species assumed): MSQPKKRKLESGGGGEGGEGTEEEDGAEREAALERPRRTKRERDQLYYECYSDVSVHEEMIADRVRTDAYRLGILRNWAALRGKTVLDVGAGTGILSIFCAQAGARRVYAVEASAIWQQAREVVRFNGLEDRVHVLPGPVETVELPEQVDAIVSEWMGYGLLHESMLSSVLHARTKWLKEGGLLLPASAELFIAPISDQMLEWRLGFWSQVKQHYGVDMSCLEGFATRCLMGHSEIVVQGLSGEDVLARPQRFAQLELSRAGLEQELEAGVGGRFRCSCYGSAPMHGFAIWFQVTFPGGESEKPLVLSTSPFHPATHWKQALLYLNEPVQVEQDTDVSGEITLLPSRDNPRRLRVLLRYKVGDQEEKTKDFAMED
Summary of the method: (§2)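 Recombinant GST-PRMT6 or GST-PRMT8 was concentrated on a micron 10 filter and reacted with GST-GAR substrate and [3H]SAM plus 30μM test compound. Reactions were quantified by densitometry. Representative of at least three independent experiments.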

PRMT8 = PRMT8 (Homo sapiens, UniProt Q9NR22); assay: In vitro methylation of GST-GAR by recombinant GST-PRMT8; format: biochemical; conditions: 30μM compound, GST-GAR substrate
PRMT8, sequence (Q9NR22 whole entry, species assumed): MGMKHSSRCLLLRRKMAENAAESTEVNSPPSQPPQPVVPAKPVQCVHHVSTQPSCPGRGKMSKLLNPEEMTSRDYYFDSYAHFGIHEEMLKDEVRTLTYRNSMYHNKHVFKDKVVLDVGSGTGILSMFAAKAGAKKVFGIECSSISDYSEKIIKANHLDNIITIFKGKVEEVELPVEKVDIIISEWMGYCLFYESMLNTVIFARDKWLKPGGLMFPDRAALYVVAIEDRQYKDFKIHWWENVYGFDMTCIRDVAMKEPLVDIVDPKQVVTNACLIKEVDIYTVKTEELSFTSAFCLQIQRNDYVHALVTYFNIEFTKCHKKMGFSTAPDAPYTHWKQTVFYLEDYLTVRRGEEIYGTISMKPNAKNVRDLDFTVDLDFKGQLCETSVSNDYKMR
Summary of the method: as §2

PRMT5 = PRMT5 (Homo sapiens, UniProt O14744); format: biochemical; conditions: PRMT5 immunoprecipitated from 293T cells, MBP as substrate
PRMT5, sequence (O14744 whole entry): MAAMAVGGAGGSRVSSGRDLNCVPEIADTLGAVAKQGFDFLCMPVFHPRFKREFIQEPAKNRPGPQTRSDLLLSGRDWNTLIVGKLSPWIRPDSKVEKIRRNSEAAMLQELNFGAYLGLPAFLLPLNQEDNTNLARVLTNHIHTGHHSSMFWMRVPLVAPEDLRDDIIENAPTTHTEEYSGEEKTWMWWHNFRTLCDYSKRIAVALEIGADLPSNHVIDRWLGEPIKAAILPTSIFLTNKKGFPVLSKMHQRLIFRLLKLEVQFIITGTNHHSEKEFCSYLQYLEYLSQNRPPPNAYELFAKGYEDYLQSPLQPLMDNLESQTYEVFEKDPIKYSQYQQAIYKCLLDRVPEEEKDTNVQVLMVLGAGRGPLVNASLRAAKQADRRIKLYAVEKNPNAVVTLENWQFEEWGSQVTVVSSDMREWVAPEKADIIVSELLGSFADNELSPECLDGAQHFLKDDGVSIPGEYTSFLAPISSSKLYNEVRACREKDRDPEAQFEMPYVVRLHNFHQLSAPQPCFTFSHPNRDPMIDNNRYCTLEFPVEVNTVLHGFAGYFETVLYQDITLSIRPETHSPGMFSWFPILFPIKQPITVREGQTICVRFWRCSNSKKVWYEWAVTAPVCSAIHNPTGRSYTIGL
PRMT5, sequence (Q9BQA1 whole entry partner): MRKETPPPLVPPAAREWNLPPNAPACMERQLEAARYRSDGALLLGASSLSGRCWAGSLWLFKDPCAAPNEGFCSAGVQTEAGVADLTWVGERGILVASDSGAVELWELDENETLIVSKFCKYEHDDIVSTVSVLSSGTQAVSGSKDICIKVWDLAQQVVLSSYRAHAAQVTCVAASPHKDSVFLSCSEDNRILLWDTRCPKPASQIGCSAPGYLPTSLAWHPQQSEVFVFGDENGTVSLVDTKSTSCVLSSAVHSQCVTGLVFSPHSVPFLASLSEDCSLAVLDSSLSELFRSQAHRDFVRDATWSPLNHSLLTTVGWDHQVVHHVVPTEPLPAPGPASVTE
Summary of the method: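 PRMT5, or an isotype-control IP, was immunoprecipitated from 293 cell extracts and used in in vitro methylation reactions with MBP substrate at the indicated test compound concentrations. Reaction inputs were checked by immunoblotting with PRMT5 antisera. Representative of at least three independent experiments.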

PRMT1 [8] = assay: HA-PRMT1/FLAG-PRMT1 coimmunoprecipitation; conditions: 100μM during coimmunoprecipitation
Summary of the method: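 HA-PRMT1 and FLAG-PRMT1 were expressed in separately transfected 293T cells. Equal volumes of the two lysates were mixed and incubated with DMSO or test compound (100μM) during the anti-HA agarose immunoprecipitation. Blots were probed with anti-FLAG. As a specificity control, IPs from vector-only cells were incubated with FLAG-NIP45 lysates.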

recombinant hPRMT1 = conditions: read-out: PRMT1 IC50; reported value using recombinant hPRMT1 and GST-Npl3 as substrate; cited from earlier work

PRMT1 (Rattus norvegicus, UniProt Q63009), sequence (Q63009 whole entry): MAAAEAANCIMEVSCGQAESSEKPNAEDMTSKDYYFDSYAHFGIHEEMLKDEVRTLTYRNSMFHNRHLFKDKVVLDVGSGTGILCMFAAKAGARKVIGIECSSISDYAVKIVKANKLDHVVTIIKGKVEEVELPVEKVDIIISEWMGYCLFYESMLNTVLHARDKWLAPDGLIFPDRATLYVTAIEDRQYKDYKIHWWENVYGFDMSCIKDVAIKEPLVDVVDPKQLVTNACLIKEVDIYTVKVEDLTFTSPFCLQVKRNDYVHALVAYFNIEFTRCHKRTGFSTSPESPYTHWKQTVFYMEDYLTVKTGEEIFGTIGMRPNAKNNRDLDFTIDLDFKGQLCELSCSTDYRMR

competition for SAM binding to PRMT1 (PRMT1 [1]): competitive with SAM for binding
SMILES: Nc1ncnc2c1ncn2[C@@H]1O[C@H](C[C@@H](N)CC[C@H](N)C(=O)O)[C@@H](O)[C@H]1O [sinefungin]

SMILES: Nc1ncnc2c1ncn2C(C=O)OC(C=O)CO (centres unmarked) [Adox, adenosine dialdehyde]
cellular toxicity [2]: no cellular toxicity
effect on IL-4 promoter reporter activity [3]: greatly diminished
effect on PRMT1/NIP45 association (PRMT1/NIP45 interaction): reduced the association

SMILES: CSC[C@H]1O[C@@H](n2cnc3c(N)ncnc32)[C@H](O)[C@@H]1O [MTA, methylthioadenosine]
effect on IFNγ production (Th1 cells; Th1 cells): diminished
effect on IL-4 production (Th2 cells; Th2 cells): diminished
viability at 100 µM [4]: 90.9%
% apoptotic (T helper cells [5]): 4.9%
% necrotic (T helper cells [5]): 4.2%
effect on T helper cell proliferation (T helper cells [6]): inhibited T cell proliferation

IC50 [7]: 170 ± 10.7 µM
inhibition of GST-GAR methylation by PRMT6 (PRMT6): less effective
inhibition of GST-GAR methylation by PRMT8 (PRMT8): less effective
inhibition of PRMT5 activity (PRMT5): ineffective
SMILES: O=C(Nc1ccc2c(O)cc(S(=O)(=O)O)cc2c1)Nc1ccc2c(O)cc(S(=O)(=O)O)cc2c1 [AMI-1]
effect on HA-PRMT1/FLAG-PRMT1 interaction (oligomerization) (PRMT1 [8]): did not interfere with the interaction
reduction of Th1 IFNγ production (Th1 cells; anti-CD3 stimulated Th1 cells, ELISA): less than 40%
reduction of Th2 IL-4 levels (Th2 cells; anti-CD3 stimulated Th2 cells, ELISA): less than 40%
effect on IL-4 promoter reporter activity [3]: decreased promoter activity
effect on PRMT1/NIP45 association (PRMT1/NIP45 interaction): interfered with the NIP45 and PRMT1 interaction
IC50 (recombinant hPRMT1): 8.8 µM
